Measured values of several laboratories.
Lines come from different studies, so protocols differ.
ALK: ALK tyrosine kinase receptor (ALK, Homo sapiens, UniProt Q9UM73)
ALK C1156Y: ALK tyrosine kinase receptor (ALK, Homo sapiens, UniProt Q9UM73, C1156Y)
ALK L1196M: ALK tyrosine kinase receptor (ALK, Homo sapiens, UniProt Q9UM73, L1196M)

CO[C@H]1CC[C@H](CNc2ccc(S(=O)(=O)NC(=O)c3ccc(N4CCN(CC5=C(c6ccc(Cl)cc6)CC(C)(C)CC5)CC4)cc3Oc3cnc4[nH]ccc4c3)cc2[N+](=O)[O-])CC1
remaining binding (ALK; cell-free assay, competition with immobilised ligand; 1 µM): 100%

COc1cnc(Nc2cccc(S(N)(=O)=O)c2)nc1N1CCN(c2ccccc2)C(=O)C1
remaining binding (ALK; binding, competition with immobilised ligand; 1 µM): 100%

C[C@@H](c1ccc(-n2cnc3c(N)ncnc32)cc1)N1CCc2nn(C)c(Cc3ccccc3)c2C1=O
remaining binding (ALK C1156Y; binding, competition with immobilised ligand; 0.1 µM): 57%

N[C@@H]1CCN(c2nccc(-c3cnn4ncccc34)n2)C1
remaining binding (ALK; binding; 1 µM): 97%

CCS(=O)(=O)c1cc2cc(C[C@](O)(CC(C)(C)c3ccc(F)cc3C(N)=O)C(F)(F)F)[nH]c2cn1
remaining binding (ALK C1156Y; cell-free assay, competition with immobilised ligand; 1 µM): 96%

CN(c1nccc(-c2cnn3ncccc23)n1)C1CC1
remaining binding (ALK C1156Y; binding; 1 µM): 100%

O=C(NCCCN1CCOCC1)c1ccc(Nc2ncc(Cl)c(-c3ccc(Cl)s3)n2)cc1
remaining binding (ALK L1196M; binding, competition with immobilised ligand; 1 µM): 90%

Nc1c(C(=O)NCc2ccc(C(=O)NCCCC3CCCCC3)cc2)cnn1-c1ccccc1
remaining binding (ALK; cell-free assay, competition with immobilised ligand; 0.1 µM): 100%

CN(C)c1nccc(-c2cnn3ncccc23)n1
remaining binding (ALK L1196M; binding; 1 µM): 100%

Cc1noc([C@H]2C[C@@H](c3ccc(C(F)(F)F)cc3)CN(C(=O)N3CCS(=O)(=O)C3)C2)n1
remaining binding (ALK L1196M; cell-free assay, competition with immobilised ligand; 1 µM): 100%

Cc1cnn2ncc(-c3ccnc(N(C)C)n3)c2c1
remaining binding (ALK; binding; 1 µM): 92%

O=C(NCCCN1CCOCC1)c1ccc(Nc2nccc(-c3cc4ccccc4s3)n2)cc1
remaining binding (ALK L1196M; binding, competition with immobilised ligand; 1 µM): 100%

COCCOc1nc(-c2ccc(Cl)nc2)nc2c1CN(C(=O)c1ncn3ccccc13)CC2
remaining binding (ALK L1196M; cell-free assay, competition with immobilised ligand; 0.1 µM): 100%

C=CC(=O)N1CCC(C(=O)NCC(=O)N2CCN(c3nc(-c4cnc(N)nc4C(F)F)nc(N4CCOCC4)n3)CC2)CC1
remaining binding (ALK L1196M; binding, competition with immobilised ligand; 1 µM): 79%

C[C@@H]1CCN(c2nccc(-c3cnn4ncccc34)n2)C1
remaining binding (ALK L1196M; binding; 1 µM): 100%

CNC(=O)[C@@H]1CC[C@@H](n2c(-c3ccc4cnccc4c3)nc3ccc(C(=O)NCc4cccc(C(N)=O)c4)cc32)C1
remaining binding (ALK L1196M; binding, competition with immobilised ligand; 1 µM): 100%

CCCCN(CCCC)C(=O)CN1C[C@@H](c2cc(OC)c3c(c2)OCO3)[C@H](C(=O)O)[C@H]1CC(C)(C)CCC
remaining binding (ALK C1156Y; cell-free assay, competition with immobilised ligand; 1 µM): 95.4%

O=C(Nc1c[nH]nc1C(=O)NC1CCNCC1)c1cc(F)cc(F)c1
remaining binding (ALK L1196M; binding, competition with immobilised ligand; 1 µM): 100%
